Screening results: PubChem BioAssay, The Scripps Research Institute Molecular Screening Center
Hits are enriched below; roughly 4.6% of the tested compounds scored in any of these assays.
CHO parental Ca: counter-screen: ATP calcium response change in parental CHO cells | parental CHO-K1, ATP-induced calcium, Fluo-8 fluorescence | AID 463079 | inhibition, % at 5.6 µM | hit rate 0.63% among 330,000;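 active = inhibition above that plate's mean sample inhibition plus 3 SD, cut at about 26% in these data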;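 note: 0% = ATP-challenged DMSO wells and 100% = DMSO wells without ATP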
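Test system: untransfected parental CHO cell line. Compound: one dose, 5.6 µM nominal. Detection: intracellular calcium via Fluo-8 no-wash fluorescent dye. Measure: % inhibition. Benchmarks: ATP-challenged DMSO wells low, unchallenged DMSO wells high.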
GPR7 antagonist: antagonists of human GPR7 (neuropeptides B/W receptor 1) | hit rate 1.1% among 290,000 | P48145 | AID 1861 | GPR7-expressing cells, fluorescence antagonist assay | inhibition, % at 4.4 µM; in the data active = inhibition above about 16%, passing the limit was not always enough;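 note: cells stimulated with the agonist NPW; 0% = agonist with vehicle and 100% = vehicle without agonist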
TAAR1 ag: agonists of human TAAR1 | CHO RD-HGA16 TAAR1, Fluo-8 calcium fluorescence; vehicle wells 0%, saturating PEA agonist 100% | activation, % at 3 µM | hit rate 0.99% among 360,000 | AID 624467;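 active = activation above the mean activation of all test compounds in the run plus 3 SD, cut at about 38% in these data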
Target sequence (Q96RJ0 whole entry, looked up): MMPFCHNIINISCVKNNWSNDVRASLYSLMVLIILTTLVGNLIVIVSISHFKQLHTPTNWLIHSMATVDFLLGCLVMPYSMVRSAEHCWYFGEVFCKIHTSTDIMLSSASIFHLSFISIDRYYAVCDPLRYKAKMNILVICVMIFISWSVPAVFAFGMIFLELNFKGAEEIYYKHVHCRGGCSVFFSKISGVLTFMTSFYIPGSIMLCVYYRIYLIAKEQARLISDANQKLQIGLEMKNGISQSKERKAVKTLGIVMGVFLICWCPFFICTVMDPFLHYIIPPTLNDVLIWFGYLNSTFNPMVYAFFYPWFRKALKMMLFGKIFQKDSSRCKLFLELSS
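Repeats: no replicates (n 1) | Material: CHO-derived RD-HGA16 cells with stable Gα16 and human TAAR1 | Technique: Kinetic Fluo-8 calcium fluorescence | Schedule: 17-24 h seeding, 75 min 37 °C dye, 30 min RT | Evaluation: % activation from peak over basal fluorescence ratio, DMSO-to-PEA scaled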
OX1R antag-1: blocks the human orexin 1 receptor; OX1R-expressing cells, FRET antagonist read-out; inhibition, % at 6.6 µM; hit rate 1.8% among 330,000; AID 485270; in the data active = inhibition mostly above about 38%, no sharp cut-off; inactive = mostly below about 40%;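 note: 0% = agonist challenge alone and 100% = reference antagonist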
OX1R antag-2: human HCRTR1 antagonism. O43613. CHO/OX1R cells, Fluo-8 calcium fluorescence, orexin A. inhibition, % at 5 µM. hit rate 0.43% among 330,000. AID 434989;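 active = inhibition above its plate's threshold, mean inhibition of all tested compounds on the plate plus 3 SD, cut at about 37% in these data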;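 note: 0% = orexin A challenge wells and 100% = SB-334867-A antagonist wells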
TAAR1 antag: antagonists of human TAAR1. Q96RJ0. CHO RD-HGA16 TAAR1, Fluo-8 calcium fluorescence, antagonist. inhibition, % at 3 µM. hit rate 1.5% among 360,000. AID 624466;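 active = inhibition above a per-plate cutoff, the mean inhibition of test compounds on that plate plus 3 SD, cut at about 49% in these data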;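 note: 0% = DMSO plus EC80 beta-PEA response and 100% = DMSO alone without agonist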
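Test system: RD-HGA16 CHO cells with stable hTAAR1 and Gα16 / Probe or stimulus: EC80 β-phenethylamine stimulus / Times: seeding 17-24 h prior, 75-min 37 °C, 30-min RT dye loading / Detection: Fluo-8 calcium-sensitive fluorescence / Read-out basis: % inhibition scaled between DMSO and EC80 PEA controls / Repeats: singlicate, one well per test compound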
GPR7 antag conf: human GPR7 antagonism, confirmation assay. shares compounds with GPR7 antagonist. GPR7-expressing cells, calcium fluorescence antagonist mode. inhibition, % at 4.4 µM. hit rate 52% among 2,400. AID 1952; in the data active = inhibition above about 24%;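 note: stimulated with the GPR7 agonist NPW; 0% = agonist plus vehicle and 100% = vehicle alone without agonist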
MCHR1 antag: antagonizes human MCHR1, a GPR7 antagonist counter-screen | inhibition, % at 4.4 µM | AID 2148 | shares compounds with GPR7 antagonist | MCHR1-expressing cells, fluorescence antagonist assay | hit rate 62% among 2,400; in the data active = inhibition above about 22%;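 note: 0% = vehicle with agonist and 100% = vehicle without agonist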
OX1R Fluo8 conf: confirmation of human orexin 1 receptor antagonists; inhibition, % at 5 µM; CHO/OX1R cells, orexin A calcium Fluo-8 fluorescence; shares compounds with OX1R antag-2; hit rate 38% among 1,100; in the data active = inhibition above about 29%;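 note: 0% = agonist challenge alone and 100% = reference antagonist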
CHO Ca triplic: counter-screen: parental CHO calcium response change, triplicate. shares compounds with OX1R antag-2. parental CHO-K1, ATP-induced calcium, Fluo-8 fluorescence. inhibition, % at 5.6 µM. hit rate 9.3% among 1,100;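 active = inhibition above a per-plate limit, the mean inhibition of that plate's test compounds plus 3 SD, cut at about 25% in these data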;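 note: 0% = ATP challenge with DMSO and 100% = DMSO without ATP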
An asterisk follows results filed as active.

Screening C=C1C(=O)OC2CCN3CC=C(COC(=O)C(C)(O)C4(CO4)C1C)C23 (stereo not drawn) returned TAAR1 ag 2 and TAAR1 antag -24.
Screening O=C(c1cc(Br)ccc1Cl)N1CCC2(CC1)OCCO2 returned CHO parental Ca -1, GPR7 antagonist 5, TAAR1 ag 14, OX1R antag-1 6, OX1R antag-2 45*, TAAR1 antag 6, OX1R Fluo8 conf 1 and CHO Ca triplic 14.
For CSc1ccc(CNC(C)C(O)c2ccccc2)cc1 (stereo not drawn) the results were CHO parental Ca -14, GPR7 antagonist -7, TAAR1 ag 3, OX1R antag-1 16, OX1R antag-2 -27 and TAAR1 antag -4.
Screening CCC(CO)NC(=O)C1C=C2c3cccc4[nH]cc(c34)CC2N(C)C1 (stereo not drawn) returned CHO parental Ca -1, GPR7 antagonist -10, TAAR1 ag 9, OX1R antag-1 34, OX1R antag-2 1 and TAAR1 antag -22.
O=C1Nc2ccccc2Oc2ccccc21 was read as TAAR1 ag -1 and TAAR1 antag -13.
For O=[N+]([O-])c1ccc(N2CCCC2)c(F)c1Br the results were CHO parental Ca 5, GPR7 antagonist 8, TAAR1 ag 2, OX1R antag-1 26, OX1R antag-2 -8 and TAAR1 antag 21.
OC1(c2ccc(F)cc2)CC2CCC(C1)N2Cc1nnnn1C1CCCCC1 (stereo not drawn) was read as CHO parental Ca -7, GPR7 antagonist 33*, TAAR1 ag 14, OX1R antag-1 2, OX1R antag-2 -26, TAAR1 antag -21, GPR7 antag conf 26* and MCHR1 antag 17.
COC(=O)C1=C(c2ccccc2OCc2ccccc2)C[C@@H]2CC[C@H]1N2C(=O)NCc1cccc(C(F)(F)F)c1 was read as CHO parental Ca -21, TAAR1 ag 10, OX1R antag-1 23, OX1R antag-2 61*, TAAR1 antag 36, OX1R Fluo8 conf 19 and CHO Ca triplic -17.
For COc1cc2c(cc1/C=C/[N+](=O)[O-])OCO2 the results were GPR7 antagonist -3, TAAR1 ag 0 and TAAR1 antag -17.
For C1CN(P2(N3CC3)=NP(N3CC3)(N3CC3)=NP(N3CC3)(N3CC3)=N2)CCO1 (stereo not drawn) the results were TAAR1 ag 1 and TAAR1 antag -5.
Cn1c(O)c(/C=C/C=Nc2ccccc2)c(=O)n(C)c1=S was read as CHO parental Ca 12, GPR7 antagonist 4, TAAR1 ag 41*, OX1R antag-1 15, OX1R antag-2 33, TAAR1 antag 34, OX1R Fluo8 conf 33* and CHO Ca triplic 36*.
For O=C1NC(=O)C(CCc2ccncc2)(Cc2ccc3c(c2)OCO3)C(=O)N1CCc1ccccc1 (stereo not drawn) the results were CHO parental Ca -9, GPR7 antagonist 3, TAAR1 ag 19, OX1R antag-1 18, OX1R antag-2 -17 and TAAR1 antag 49*.
For CCCCCSc1cc(O)c(C(CNC)C(C)C)cc1OC (stereo not drawn) the results were CHO parental Ca -6, GPR7 antagonist 29*, TAAR1 ag 18, OX1R antag-1 14, OX1R antag-2 -11, TAAR1 antag 4, GPR7 antag conf 42* and MCHR1 antag 37*.
For CCCCn1nnnc1C(CC)N1CCC2(CC1)C(=O)NCN2c1ccccc1 (stereo not drawn) the results were TAAR1 ag 3 and TAAR1 antag -2.
